This excerpt belongs to a sample that is enriched for hits.
CHOP UPR activ: apoptotic UPR (CHOP) activation | 330,000 compounds, 0.34% hits | CHO-CHOP luciferase reporter, luminescence; percent of tunicamycin response over DMSO baseline | activation, % at 10 µM | AID 449763;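 active = at 10 µM dose, activation of 40% or more, normalized to positive control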;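 note: 100% = tunicamycin at 10 µg/mL and 0% = DMSO alone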
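Dosing – one dose, 10 µM in 0.5% DMSO · System – CHO-CHOP cells, stable luciferase reporter of PERK-eIF2a-CHOP signalling · Input – 500 cells/well · Control set – tunicamycin 10 µg/mL final as positive, DMSO-only wells as negative · Timing – 6 h compound treatment, 37 °C · Measure – % activation vs tunicamycin · Technique – luminescence read with Steady-Glo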
XBP1 UPR activ: activators of adaptive arm of unfolded protein response (XBP1) | CHO-XBP1 luciferase reporter, IRE1-XBP1 UPR activation, luminescence; percent of tunicamycin response, DMSO as zero | activation, % at 20 µM | 330,000 compounds, 0.33% hits;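 active = versus positive control, 20 µM dose yields 30% or more activation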;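 note: 100% = tunicamycin at 10 µg/mL and 0% = DMSO only wells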
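Material: CHO cell line with stable XBP1 luciferase reporter; buffer or medium: F12 medium containing 10% fetal bovine serum; compound: single point, 20 µM final compound, 1% DMSO; incubation: 6 h treatment, 37 °C; measured by: glow luminescence from Steady-Glo reagent; evaluation: activation, % of tunicamycin; control set: tunicamycin high, DMSO low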
T cruzi inh: blocks replication of Trypanosoma cruzi. T. cruzi beta-gal in NIH3T3, luminescence, 90 h. inhibition, % (no concentration beside the values). 300,000 compounds, 1.4% hits;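 active = mean inhibition across valid replicates above about 55%, limit read from the data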;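 note: signal also drops with host cell toxicity which is not excluded here; 0% = plate median of DMSO wells and 100% = zero luminescence signal; higher percent means less beta-gal luminescence so fewer parasites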
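assay system = mouse NIH/3T3 fibroblasts infected with β-gal-expressing T. cruzi Tulahuen C4 | input = 5,000 NIH/3T3 host cells per well | buffer or medium = DMEM plus 2% FBS | timing = 3 h host attachment, then at least 90 h co-culture | measured by = GalScreen luminescence, 60 min | evaluation = luminescence reflecting intracellular parasite burden, expressed as percent inhibition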
CHOP inhibitor: inhibitors of CHOP induction in ER stress response. CHO-K1 CHOP-promoter luciferase, tunicamycin-induced, 15-18 h. inhibition, % at 10 µM. 220,000 compounds, 3.8% hits;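 active = compounds that reduced the stress-induced luciferase reporter signal by more than about 70% of percent inhibition, limit read from the data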;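 note: 0% = tunicamycin plus vehicle and 100% = wells without tunicamycin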
Lmaj promast: Leishmania major promastigote growth inhibition; 200,000 compounds, 9% hits; Leishmania major promastigotes, resazurin fluorescence viability; inhibition, % at 10 µM; in the data active = inhibition above about 50%;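 note: promastigotes grown with compound for 44 hours at 28 °C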
Dynein cargo inh: dynein cargo transport inhibition | AID 1381 | 220,000 compounds, 0.47% hits | z-score, hits read low | 3617.4 mouse cells, GR-EGFP nuclear translocation imaging; test concentration mostly 20 µM; stimulated with dexamethasone, 1 µM; active compounds read low;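 active = plate z-score of nuclear minus cytoplasmic receptor signal below a set negative limit, without overly bright fluorescence or cell loss, cut at about -3.5 in these data, passing the limit was not always enough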;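 note: z-score of nuclear minus cytoplasmic ring GR-EGFP intensity difference per well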
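Schedule: 48 h induction, then 1 h compound, then 30 min agonist, 37 °C. Buffer or medium: tetracycline-free induction medium containing charcoal-stripped FBS. Reagent: 1.0 µM final dexamethasone stimulus. Evaluation: nuclear versus cytoplasmic GR-EGFP signal, averaged per well. Signal: high-content fluorescence imaging after fixation.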
Starred values were filed as active, the others as inactive; nt = no result given.

SMILES | CHOP UPR activ | XBP1 UPR activ | T cruzi inh | CHOP inhibitor | Lmaj promast | Dynein cargo inh
Oc1ccc(CNc2ccccc2F)c2cccnc12 | 4 | 4 | 20 | 50 | 73* | -0.45
CCOc1ccc2oc(=O)cc(CN3CCN(Cc4ccccc4)CC3)c2c1 | 1 | -1 | 58* | nt | nt | nt
CC(=O)Nc1ccc(C(=O)COC(=O)C2CC2C)c(F)c1 (configuration not stated) | -1 | -3 | nt | nt | nt | nt
O=C(CCS(=O)(=O)c1ccc(Br)cc1)Nc1ccc(Br)cc1F | -2 | 1 | -29 | -2 | -5 | 0.22
COc1cc(Cl)c(C)cc1NC(=O)CCCn1c(=O)oc2ccccc21 | 0 | -1 | 6 | 18 | 53* | 0.44
COc1cccc(NC(=S)N2CCCN(Cc3ccc(F)cc3)C2)c1 | 2 | -4 | 33 | 4 | 87* | 0.36
CCOC(=O)c1c(-c2ccc(C)o2)csc1NC(=S)NC(=O)c1ccccc1Br | -1 | 1 | 37 | 15 | 18 | 1
CN(Cc1ncc[nH]1)Cc1cn(-c2ccccc2)nc1-c1ccc2c(c1)OCO2 | 1 | 0 | 10 | 3 | nt | -0.26
Cc1ccccc1C(=O)NC(C(=O)Nc1nc2c(s1)CCCC2)C(C)C (configuration not stated) | 1 | -1 | 4 | 6 | 50* | -0.48
CCOC(=O)Nc1ccc2c(c1)ncn2C1CCCCC1 | 7 | 11 | 10 | -12 | 84* | -0.92
COc1ccc(N2CCN(C(=O)c3cc(N4C(=O)C5C6CCC(C6)C5C4=O)ccc3Cl)CC2)cc1 (configuration not stated) | 2 | -2 | 2 | 43 | 86* | 1.3
CCN1/C(=C/c2sc(-c3ccccc3C)c[n+]2C)Sc2ccccc21 | nt | nt | 66* | 81* | 100* | -1
Cc1ccc(OCC(=O)NNC(=S)NC(=O)C(C)(C)C)c(Br)c1 | 1 | 5 | 27 | 92* | -6 | 0.014
COc1cc(C(=O)Oc2cccc(C=O)c2)cc(OC)c1OC | -2 | 2 | 2 | 19 | 18 | -0.081
O=c1[nH]c(/C=C/c2ccccc2[N+](=O)[O-])nc2ccccc12 | 9 | 3 | -17 | 82* | -2 | -0.13
C=C(C)C1CC=C(C)/C(=N/NC(=O)COc2ccc(C)cc2)C1 (configuration not stated) | 2 | 2 | 2 | 70* | 2 | 2.8
O=C(CC(c1ccccc1)c1ccccc1O)NCCc1ccccc1 (configuration not stated) | 2 | -2 | -1 | nt | nt | nt
CC(C)(C)c1nn2cnnc2n(/N=C/c2ccc(O)cc2)c1=O | 0 | -1 | -9 | 7 | -5 | 0.43
O=C(NC(=S)Nc1ccc2c(c1)OCCO2)c1cccc(Br)c1 | 9 | 2 | -33 | -23 | 68* | -0.35
Cc1ccc2[nH]c(=O)c(C(c3nnnn3Cc3ccccc3)N3CCc4ccccc43)cc2c1 (configuration not stated) | 1 | -3 | 6 | 70* | 74* | 0.22
COc1ccc(C(=O)c2ccc(Cl)c([N+](=O)[O-])c2)cc1 | 4 | 8 | -16 | -133 | 80* | -1.5
CCc1ccc(OCCOCC(O)CN(CCO)CCO)cc1 (configuration not stated) | 0 | -3 | -11 | 18 | -6 | -0.21
Cc1cccc(C(=O)N2CCNC(=O)C2CC(=O)Nc2cccc(Cl)c2)c1 (configuration not stated) | -1 | -2 | 6 | nt | nt | nt
CCn1cc(C(=O)OCC(=O)OC2CC(C)CCC2C(C)C)c(=O)c2ccc(C)nc21 (configuration not stated) | 0 | 1 | 2 | 89* | 79* | -0.44
Cc1c2cnn(CC(=O)Nc3c(F)c(F)cc(F)c3F)c(=O)c2c(C)n1Cc1ccc(F)cc1 | 1 | -5 | 4 | 79* | -5 | -1.2
CC(C)OC(=O)/C(=C\c1ccccc1)NC(=O)c1ccccc1 | -1 | 2 | -1 | 5 | -2 | -0.24
O=C(CN(Cc1ccccc1)S(=O)(=O)c1ccc2c(c1)OCCO2)Nc1ccc2c(c1)OCCO2 | 3 | -3 | 8 | 22 | 13 | -0.86
CCOC(=O)C1CCN(C(=O)/C=C/c2ccc3c(c2)OCO3)CC1 | 5 | -2 | -7 | nt | nt | nt
